Experimental findings from ChEMBL document CHEMBL1122379, “Design of anticandidal agents: synthesis and biological properties of analogues of polyoxin L” (J Med Chem, 1983) are described below.

Test [1] deals with Candida albicans. As to the kind of experiment: Minimum effective concentration is the lowest concentration at which some (5%) morphologically abnormal cells were observed under microscopic examination. The conditions noted are these: read-out: MEC. The format is functional. The gist of the method:
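C. albicans H-317 (clinical isolate) grown at 37 °C in yeast nitrogen base with 0.5% isoleucine and 5.0% glucose, harvested at early log phase, washed. Twofold serial dilutions in yeast nitrogen base, 1×10^6 cells/mL per well, 48 h at 37 °C in humid chamber with slight agitation; wells examined microscopically for lowest concentration giving ~5% abnormal cells.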

Test [2] concerns Candida albicans. As to the kind of experiment: (§1) Concentration at which 50% of the cells incubated, were not able to form colonies when replated. The format is functional. Put shortly: (§2)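 C. albicans H-317 grown at 37 °C with stirring in yeast nitrogen base with 0.5% isoleucine and 5.0% glucose, harvested at early log phase. Cells were exposed at 1×10^6 cells/mL to twofold serial drug dilutions and incubated 48 h at 37 °C in a humid chamber. Wells were plated on potato dextrose agar for 2 days at 37 °C. Viability was taken as colonies versus hemocytometer counts.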

Test [3] deals with Chitin synthase 1 (Candida albicans) (UniProt P23316). As to the kind of experiment: Inhibitory activity against chitin synthetase from Candida albicans H-317. The test is classed as functional. The gist of the method:
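Mixed membrane fraction of C. albicans H-317 (5.17 mg protein/mL stock), trypsin-activated 10 min at 37 °C with ATP in imidazole buffer pH 6.5; trypsin inhibitor, GlcNAc and UDP-[14C]GlcNAc then added with inhibitor at 10^-3 to 10^-6 M. Aliquots taken at 5–60 min, acid/ethanol-precipitated chitin filtered and scintillation-counted; ID50 = concentration giving half of initial velocity from dose-response curves.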

Test [4] deals with Candida albicans. Described as §1. The format is ADME, organism-based. The following applies: read-out: Viability. The gist of the method: as §2

Chain of Chitin synthase 1 (Candida albicans) (P23316 whole entry, looked up): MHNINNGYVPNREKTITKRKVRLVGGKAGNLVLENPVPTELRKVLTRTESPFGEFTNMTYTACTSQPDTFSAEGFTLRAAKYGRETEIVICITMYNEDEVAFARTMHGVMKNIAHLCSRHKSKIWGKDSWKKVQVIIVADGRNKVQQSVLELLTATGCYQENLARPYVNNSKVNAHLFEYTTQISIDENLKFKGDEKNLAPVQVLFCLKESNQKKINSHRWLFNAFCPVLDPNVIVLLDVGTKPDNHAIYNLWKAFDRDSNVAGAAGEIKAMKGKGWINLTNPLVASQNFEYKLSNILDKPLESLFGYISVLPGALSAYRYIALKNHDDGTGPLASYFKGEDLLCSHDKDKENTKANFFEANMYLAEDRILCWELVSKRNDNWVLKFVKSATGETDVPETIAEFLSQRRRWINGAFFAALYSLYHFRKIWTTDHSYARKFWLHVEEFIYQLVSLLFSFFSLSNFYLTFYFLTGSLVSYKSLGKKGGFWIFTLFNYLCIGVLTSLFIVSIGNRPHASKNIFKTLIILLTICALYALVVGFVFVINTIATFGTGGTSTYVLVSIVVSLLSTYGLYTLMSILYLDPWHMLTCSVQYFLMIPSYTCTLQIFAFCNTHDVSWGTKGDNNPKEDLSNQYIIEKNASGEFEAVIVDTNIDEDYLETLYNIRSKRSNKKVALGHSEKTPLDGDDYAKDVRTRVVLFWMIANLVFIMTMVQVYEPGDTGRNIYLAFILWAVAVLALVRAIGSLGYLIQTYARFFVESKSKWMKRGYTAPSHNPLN

Consider `N[C@@H](Cc1c[nH]c2ccccc12)C(=O)NC(C(=O)O)[C@H]1O[C@@H](n2ccc(=O)[nH]c2=O)[C@H](O)[C@@H]1O` (some centres undefined), for which the minimal effective concentration with Candida albicans [1] stood at 130 µM. This compound came in with a Viability in the test on Candida albicans [2] of more than 8 mM. Also, the ID50 in test [3] was determined as 1.7 µM.
Consider `NC(=O)NCCCC(N)C(=O)N[C@@H](C(=O)O)[C@H]1O[C@@H](n2ccc(=O)[nH]c2=O)[C@H](O)[C@@H]1O` (some centres undefined), for which the minimal effective concentration in the test on Candida albicans [1] was 500 µM. Besides, the Viability in the test on Candida albicans [2] is more than 8 mM. Besides, the ID50 in test [3] was determined as 68 µM.
In the case of `NC(Cc1ccc(O)cc1)C(=O)NC(C(=O)O)[C@H]1O[C@@H](n2ccc(=O)[nH]c2=O)[C@H](O)[C@@H]1O` (some centres undefined), the minimal effective concentration with Candida albicans [1] amounted to 8000 µM. For the same compound, in the test with Candida albicans [4], the LC50 is more than 8000 µM. The ID50 in test [3] is 4.9 µM.
Turning to `NC(=O)OCC(O)C(O)C(N)C(=O)NC(C(=O)O)[C@H]1O[C@@H](n2cc(C(=O)O)c(=O)[nH]c2=O)[C@H](O)[C@@H]1O` (some centres undefined), the minimal effective concentration in the test with Candida albicans [1] is 2 µM. This compound also returned a Viability in the test with Candida albicans [2] of 1 mM. This compound also registered an ID50 in test [3] of 1.8 µM.
The like results for `CCCCC(N)C(=O)NC(C(=O)O)[C@H]1O[C@@H](n2ccc(=O)[nH]c2=O)[C@H](O)[C@@H]1O` (some centres undefined) were, in that order, 170 µM, 4 mM and 14 µM.
On to `NC(CCc1ccccc1)C(=O)NC(C(=O)O)[C@H]1O[C@@H](n2ccc(=O)[nH]c2=O)[C@H](O)[C@@H]1O` (some centres undefined), for which the minimal effective concentration in the test with Candida albicans [1] came to 60 µM. In addition, the Viability in the test with Candida albicans [2] is more than 8 mM. The compound also had an ID50 in test [3] of 3.8 µM.
On the same counts, the results for `NC(C(=O)O)[C@H]1O[C@@H](n2ccc(=O)[nH]c2=O)[C@H](O)[C@@H]1O` (some centres undefined) are 8000 µM, more than 8 mM and more than 100 µM.
The like results for `NC(Cc1ccc(Oc2ccc(O)cc2)cc1)C(=O)NC(C(=O)O)[C@H]1O[C@@H](n2ccc(=O)[nH]c2=O)[C@H](O)[C@@H]1O` (some centres undefined) were, in that order, 2000 µM, 4 mM and 16 µM.
